Measured values reported in ChEMBL document CHEMBL3585293, “Design, antiviral and cytostatic properties of isoxazolidine-containing amonafide analogues” (Bioorg Med Chem, 2015).

Columns and labels:
[1] = system: K562; assay: Cytotoxicity against human K562 cells assessed as reduction of cell survival after 48 hrs by MTT assay; type: functional, cell-based; details: K562, 48 h
[2] = system: Cytomegalovirus; assay: Antiviral activity against Cytomegalovirus AD-169 infected in HEL cells assessed as reduction of virus-induced cytopathogenicity; type: functional, organism-based; details: Human betaherpesvirus 5, AD-169, HEL
[3] = system: Cytomegalovirus; assay: Antiviral activity against Cytomegalovirus Davis infected in HEL cells assessed as reduction of virus-induced cytopathogenicity; type: functional, organism-based; details: Human betaherpesvirus 5, Davis
[4] = Cytotoxicity against HEL cells assessed as alternation of cell morphology by microscopic analysis; type: cell-based; details: human
[5] = system: Human alphaherpesvirus 3; assay: Antiviral activity against Varicella-zoster virus expressing thymidine kinase infected in HEL cells assessed as reduction of virus-induced plaque formation; type: functional, organism-based; details: Human alphaherpesvirus 3, HEL
Procedure, shortened: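 Plaque-reduction assay in HEL cells. TK+ VZV strains were Oka and YS; TK- strains were 07-1 and YS-R. Virus input was 100 PFU, with graded compound concentrations. Plaques were counted once formation was complete in untreated infected controls. […] Two independent experiments were run.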

[6] = system: Human alphaherpesvirus 3; assay: Antiviral activity against thymidine kinase-deficient Varicella-zoster virus infected in HEL cells assessed as reduction of virus-induced plaque formation; type: functional, organism-based; details: Human alphaherpesvirus 3, HEL
Procedure, shortened: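 Plaque-reduction assay in HEL cells. TK+ VZV strains were Oka and YS; TK- strains were 07-1 and YS-R. Virus input was 100 PFU, with graded compound concentrations. Plaques were counted once formation was complete in untreated infected controls. Two independent experiments were run.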

[7] = system: Human alphaherpesvirus 1; assay: Antiviral activity against Herpes simplex virus 1 KOS infected in HEL cells assessed as reduction of virus-induced cytopathogenicity; type: functional, organism-based; details: Human alphaherpesvirus 1, KOS
[8] = system: Human alphaherpesvirus 1; assay: Antiviral activity against thymidine kinase-deficient acyclovir-resistant Herpes simplex virus 1 KOS infected in HEL cells assessed as reduction of virus-induced cytopathogenicity; type: functional, organism-based; details: Human alphaherpesvirus 1, KOS
[9] = system: L1210; assay: Cytotoxicity against mouse L1210 cells assessed as inhibition of cell proliferation; type: functional, cell-based
[10] = system: CCRF-CEM; assay: Cytotoxicity against human CEM cells assessed as inhibition of cell proliferation; type: functional, cell-based
[11] = system: HeLa; assay: Cytotoxicity against human HeLa cells assessed as inhibition of cell proliferation; type: functional, cell-based
[12] = system: CCRF-CEM; assay: Potency index, ratio of 5-Fluorouracil IC50 to compound IC50 for human CEM cells; type: functional
[13] = system: MDCK; assay: Cytotoxicity against MDCK cells assessed cell viability by MTS assay; type: cell-based, Canis lupus familiaris; details: dog
Procedure, shortened: (§1)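 Cells were exposed to a range of compound concentrations. Viability was measured by the colorimetric formazan-based MTS assay.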

[14] = Cytotoxicity against CRFK cells assessed cell viability by MTS assay; type: cell-based, Felis catus; details: cat; procedure, shortened: as §1
[15] = system: Human alphaherpesvirus 2; assay: Antiviral activity against Herpes simplex virus 2 G infected in HEL cells assessed as reduction of virus-induced cytopathogenicity; type: functional, organism-based; details: Human alphaherpesvirus 2, strain G
[16] = system: Coxsackievirus B4; assay: Antiviral activity against Coxsackievirus B4 infected in African green monkey Vero cells assessed as reduction of virus-induced cytopathogenicity; type: functional, organism-based; details: Enterovirus B
Procedure, shortened: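 Confluent Vero (Coxsackie B4) or HeLa (vesicular stomatitis virus) monolayers in 96-well plates were inoculated with 100 CCID50 virus or 20 PFU and incubated with varying compound concentrations. Cytopathicity was scored once complete in untreated infected controls. […] Two separate experiments were run.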

[17] = system: Punta Toro virus; assay: Antiviral activity against Punta Toro virus infected in African green monkey Vero cells assessed as reduction of virus-induced cytopathogenicity; type: functional, organism-based
Procedure, shortened: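 Confluent Vero monolayers were infected with 100 CCID50 of virus and then incubated with a range of compound concentrations. Viral cytopathicity was scored once it was complete in untreated infected control cultures. […] Two independent experiments were run.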

[18] = Cytotoxicity against African green monkey Vero cells assessed as alternation of cell morphology by microscopic analysis; type: cell-based; details: chlorocebus sabaeus
Procedure, shortened: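 Vero cells were exposed to graded compound concentrations. MCC is the lowest concentration producing a microscopically detectable change in cell morphology. Two experiments were run.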

[19] = system: HeLa; assay: Cytotoxicity against human HeLa cells assessed as reduction of cell survival after 48 hrs by MTT assay; type: functional, cell-based

| SMILES | IC50 [1] [µM] | EC50 [2] [µM] | EC50 [3] [µM] | MCC [4] [µM] | EC50 [5] [µM] | EC50 [6] [µM] | EC50 [7] [µM] | EC50 [8] [µM] | IC50 [9] [µM] | IC50 [10] [µM] | IC50 [11] [µM] | Ratio IC50 [12] | CC50 [13] [µM] | CC50 [14] [µM] | EC50 [15] [µM] | EC50 [16] [µM] | EC50 [17] [µM] | MCC [18] [µM] | IC50 [19] [µM] |
| --- | --- | --- | --- | --- | --- | --- | --- | --- | --- | --- | --- | --- | --- | --- | --- | --- | --- | --- | --- |
| CCOP(=O)(OCC)C1CC(c2cccc3ccccc23)ON1C (configuration not stated) | 90 | – | – | – | – | – | – | – | – | – | – | – | – | – | – | – | – | – | – |
| CCOP(=O)(OCC)[C@@H]1C[C@@H](C(=O)Nc2cc3c4c(cccc4c2)C(=O)N(CCN2CCCC2)C3=O)ON1C (relative stereo) | – | 8.9 | 10.9 | ≥ 100 | > 20 | > 20 | 45 | 45 | 1.7 | 3.9 | 1.1 | 5 | 87.3 | > 100 | – | – | – | – | – |
| CCOP(=O)(OCC)[C@@H]1C[C@H](C(=O)Nc2cc3c4c(cccc4c2)C(=O)N(CCN(C)C)C3=O)ON1C (racemic) | – | 37 | 37 | ≥ 100 | ≥ 11 | 20 | 50 | 50 | 2.9 | 6 | 3.3 | – | > 100 | 62.2 | 50 | – | – | – | – |
| CCOP(=O)(OCC)[C@@H]1C[C@H](C(=O)Nc2cc3c4c(cccc4c2)C(=O)N(CCN2CCCC2)C3=O)ON1C (racemic) | – | 45 | 45 | ≥ 100 | > 20 | > 20 | > 100 | > 100 | 4.4 | 12 | 3 | – | > 100 | 89.1 | 58 | – | – | – | – |
| CCOP(=O)(OCC)[C@@H]1C[C@@H](C(=O)Nc2cc3c4c(cccc4c2)C(=O)N(CCN(C)C)C3=O)ON1C (racemic) | – | 8.9 | 8.9 | ≥ 100 | 14 | 26 | 45 | 45 | 1.5 | 3.4 | 1.8 | 5 | 75.2 | 95.2 | – | – | – | – | – |
| NC(=O)c1ncn([C@@H]2O[C@H](CO)[C@@H](O)[C@H]2O)n1 [RIBAVIRIN] | – | – | – | – | – | – | – | – | – | – | – | – | – | – | – | > 250 | 112 | > 250 | – |
| CCOP(=O)(OCC)C1CC(c2ccc3ccccc3c2)ON1C (configuration not stated) | – | – | – | – | – | – | – | – | – | – | – | – | – | – | – | – | – | – | 50 |
